Assay [1] has as its system Staphylococcus aureus. The experiment in a line: Antibacterial activity against Staphylococcus aureus ATCC 29213 at 200 ug/disk by agar disk diffusion method. Particulars: read-out: DIZ. In kind it is functional. The essentials: (§1)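 Agar disk diffusion following standard protocols; test material applied at 200 μg/disk; gentamicin at 20 μg/disk served as the standard. Organisms: S. aureus ATCC 29213, B. subtilis ATCC 6051, E. coli ATCC 25922 and C. albicans ATCC 14053. Read-out was the diameter of the inhibitory zone in mm.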
(In general: In agar diffusion tests the substance spreads into inoculated agar from a disc or well.)

Assay [2] has as its system Escherichia coli. The experiment in a line: Antibacterial activity against Escherichia coli ATCC 25922 at 200 ug/disk by agar disk diffusion method. In kind it is functional, organism-based. Summed up: as §1
Assay [3] relates to Bacillus subtilis. The assay can be described thus: Antibacterial activity against Bacillus subtilis ATCC 6051 at 200 ug/disk by agar disk diffusion method. Type of assay: functional. Particulars: read-out: DIZ. The essentials:
as §1

The subject of assay [4] is U2OS. The experiment in a line: Cytotoxicity against human U2OS cells assessed as cell viability after 48 hrs by CellTiter-Blue assay. Type of assay: functional, cell-based. Summed up:
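Human osteosarcoma U2OS cells were seeded at 250 cells per well in 384-well format and incubated overnight. Each well received 50 nL of a 10 mM DMSO stock, in duplicate, then 48 h at 37 °C. CellTiter-Blue reagent was added, followed by a further 22 h at 37 °C. […] was read at 530/580 nm.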
(In general: The colour change of resazurin is a common sign of viable cells or microbes.)

The subject of assay [5] is Candida albicans. The assay can be described thus: Antifungal activity against Candida albicans ATCC 14053 at 200 ug/disk by agar disk diffusion method. In kind it is functional, organism-based. The essentials:
as §1

Assay [6] deals with Staphylococcus aureus. The assay can be described thus: Antibacterial activity against Staphylococcus aureus ATCC 29213 by agar disk diffusion method. Type of assay: functional. The essentials: as §1
The subject of assay [7] is Escherichia coli. The assay can be described thus: Antibacterial activity against Escherichia coli ATCC 25922 by agar disk diffusion method. Type of assay: functional, organism-based. Summed up:
as §1

For assay [8], the system named is Candida albicans. The experiment in a line: Antifungal activity against Candida albicans ATCC 14053 by agar disk diffusion method. In kind it is functional, organism-based. Summed up:
as §1

Assay [9] concerns Bacillus subtilis. The assay can be described thus: Antibacterial activity against Bacillus subtilis ATCC 6051 by agar disk diffusion method. Type of assay: functional, organism-based. The essentials:
as §1

Structures are written as SMILES. Active and inactive are the calls of the source. The rule behind the calls is not given here. A value given as a limit tells only on which side of the number the result lay.

The term IC50 denotes the concentration needed to halve the response being measured. As to `C/C1=C\CC[C@](C)(O)[C@H]2C[C@@H]2C(C)(C)C[C@H]1O`, the zone of inhibition at 200 µg/disc in assay [1] and in assay [3] was 13 mm in each case. For the same molecule, the outcome in assay [2] and in assay [5] was inactive. Besides, in [4], the IC50 is more than 10 µM.

As for `C/C1=C\C[C@@H](O)[C@](C)(O)[C@H]2C[C@@H]2C(C)(C)C[C@H]1O`, in [6], the “diameter of the inhibition zone (DIZ)” value stood at 9 mm. Moreover, in [4], the IC50 is more than 10 µM.

On to `C=C1CC/C=C(\C)[C@H](O)CC(C)(C)[C@H]2C[C@H]12`, for which the result in assay [7], in [6], in assay [8] and in assay [9] was inactive. Moreover, in [4], the IC50 was more than 10 µM.
